Calls of active or inactive are those of the source. The calls are words filed in the database; no cut-off is given here.
Columns and labels:
[1] = Retardation factor of the compound using 1-butanol-acetic acid-water as solvent system by paper chromatography; assay type: physicochemical; conditions: buffer
[2] = target: Pyruvate kinase PKM (Rattus norvegicus) (UniProt P11980); test: Inactivation of Sprague-Dawley rat pyruvate kinase M using PEP as substrate at 5 mM at pH 7 after 8 hrs by spectrophotometric analysis
Chain of Pyruvate kinase PKM (Rattus norvegicus) (P11980 whole entry): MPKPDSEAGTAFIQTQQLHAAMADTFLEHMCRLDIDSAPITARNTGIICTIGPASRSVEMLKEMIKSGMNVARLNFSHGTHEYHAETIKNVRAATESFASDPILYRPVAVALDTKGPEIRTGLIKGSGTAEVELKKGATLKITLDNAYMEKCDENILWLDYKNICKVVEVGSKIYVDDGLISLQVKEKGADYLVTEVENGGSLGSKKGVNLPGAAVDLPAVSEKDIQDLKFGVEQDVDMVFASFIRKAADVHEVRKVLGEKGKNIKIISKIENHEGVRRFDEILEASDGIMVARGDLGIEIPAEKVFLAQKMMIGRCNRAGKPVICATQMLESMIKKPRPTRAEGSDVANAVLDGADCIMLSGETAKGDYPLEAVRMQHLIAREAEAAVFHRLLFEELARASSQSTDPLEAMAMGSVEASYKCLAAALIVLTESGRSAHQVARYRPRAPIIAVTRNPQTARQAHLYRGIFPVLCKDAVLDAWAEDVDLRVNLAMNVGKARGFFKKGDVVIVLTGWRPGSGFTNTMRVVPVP
In short: (§1)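 Electrofocused isozymes, at tenfold (M) or twofold (L, K) assay level, exposed at pH 7.0 and 22 °C to Mg salts of the analogues. Medium: triethanolamine buffer with MgCl2, KCl, NADH, fructose diphosphate and lactate dehydrogenase, no ADP or PEP. Exposure was 8 h at 5 mM, or up to 10 mM for the liver isozyme; M controls were followed to 24 h. Timed aliquots were assayed by the coupled LDH method at 340 nm with 0.373 mM ADP, against controls lacking analogue.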

Rattus norvegicus [3] = species: Rattus norvegicus; test: Inactivation of Sprague-Dawley rat pyruvate kinase K using PEP as substrate at 5 mM at pH 7 after 8 hrs by spectrophotometric analysis; in short: as §1
[4] = target: Pyruvate kinase PKM (Rattus norvegicus) (UniProt P11980); test: Activity at Sprague-Dawley rat pyruvate kinase M assessed as initial enzyme reaction velocity at 0.21 mM by spectrophotometric analysis relative to ADP
In short: (§2)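 Isozymes K, L and M from male Sprague-Dawley rat kidney, liver and muscle, partially purified by electrofocusing and dialyzed. Assay in 0.05 M triethanolamine-HCl pH 7.0 with 5 mM MgCl2, 67 mM KCl, 0.56 mM phosphoenolpyruvate, 0.4 mM NADH, 10 μM fructose 1,6-diphosphate, 0.21 mM nucleotide and lactate dehydrogenase. After 5 min preincubation, the nucleotide starts the reaction. Initial rate at 340 nm, 22 °C, expressed relative to ADP (100).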

[5] = target: Pyruvate kinase PKLR (Rattus norvegicus) (UniProt P12928); test: Activity at Sprague-Dawley rat pyruvate kinase L assessed as initial enzyme reaction velocity at 0.21 mM by spectrophotometric analysis relative to ADP; in short: as §2
Chain of Pyruvate kinase PKLR (Rattus norvegicus) (P12928 whole entry): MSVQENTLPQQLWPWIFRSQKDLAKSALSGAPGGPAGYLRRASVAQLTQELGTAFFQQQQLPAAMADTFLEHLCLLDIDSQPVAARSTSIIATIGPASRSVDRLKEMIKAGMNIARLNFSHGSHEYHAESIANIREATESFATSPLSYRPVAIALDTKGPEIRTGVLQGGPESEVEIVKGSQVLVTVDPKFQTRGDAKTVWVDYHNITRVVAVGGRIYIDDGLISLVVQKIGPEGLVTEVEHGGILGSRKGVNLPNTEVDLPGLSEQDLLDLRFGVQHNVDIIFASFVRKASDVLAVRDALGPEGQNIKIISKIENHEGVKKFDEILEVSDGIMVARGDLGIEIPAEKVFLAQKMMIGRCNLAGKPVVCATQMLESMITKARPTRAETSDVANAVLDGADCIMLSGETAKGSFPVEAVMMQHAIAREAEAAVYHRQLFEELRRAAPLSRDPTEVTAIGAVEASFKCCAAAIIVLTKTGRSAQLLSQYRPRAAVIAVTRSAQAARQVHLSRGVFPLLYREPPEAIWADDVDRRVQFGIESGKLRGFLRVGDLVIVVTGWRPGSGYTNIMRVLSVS

[6] = target: Pyruvate kinase PKLR (Rattus norvegicus) (UniProt P12928); test: Inactivation of Sprague-Dawley rat pyruvate kinase L using PEP as substrate at 5 mM at pH 7 after 8 hrs by spectrophotometric analysis; in short: as §1
[7] = Drug metabolism assessed as Sprague-Dawley rat pyruvate kinase K-mediated drug conversion; assay type: ADME
In short: (§3)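 Each isozyme preparation (K, L, M) incubated with the analogue under inactivation conditions: pH 7.0, 22 °C, triethanolamine buffer with MgCl2 and KCl. Conversion of the analogue to other compounds checked by paper electrophoresis at pH 3.5.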

Rattus norvegicus [8] = species: Rattus norvegicus; test: Inactivation of Sprague-Dawley rat pyruvate kinase K using PEP as substrate at 7 mM pretreated with pyruvate kinase L by spectrophotometric analysis
[9] = target: Pyruvate kinase PKM (Rattus norvegicus) (UniProt P11980); test: Inactivation of Sprague-Dawley rat pyruvate kinase M using PEP as substrate at 7 mM pretreated at 22 degC for 2 hrs with pyruvate kinase L measured for 3.5 hrs by spectrophotometric analysis
In short: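 Liver isozyme treated with the analogue (7 mM) for 2 h at 22 °C under the usual inactivation conditions, then an approximately equal activity of muscle isozyme added. Muscle activity followed for a further 3.5 h by the LDH-coupled 340 nm assay.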

Pyruvate kinase PKM = Pyruvate kinase PKM (Rattus norvegicus, UniProt P11980); test: Drug metabolism assessed as Sprague-Dawley rat pyruvate kinase M-mediated drug conversion; assay type: ADME; in short: as §3
Chain of Pyruvate kinase PKM (P11980 whole entry): as the sequence (P11980 whole entry) above

[10] = target: Pyruvate kinase PKLR (Rattus norvegicus) (UniProt P12928); test: Inactivation of Sprague-Dawley rat pyruvate kinase L using PEP as substrate at 7 mM pretreated with pyruvate kinase M measured for 4 hrs by spectrophotometric analysis
In short: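 Muscle isozyme first exposed to the analogue (7 mM) under the usual inactivation conditions at 22 °C, then liver isozyme added. Liver isozyme inactivation was followed over 4 h by the LDH-coupled 340 nm assay.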

[11] = target: Pyruvate kinase PKLR (Rattus norvegicus) (UniProt P12928); test: Inactivation of Sprague-Dawley rat pyruvate kinase L using PEP as substrate at 7 mM pretreated with pyruvate kinase K by spectrophotometric analysis
Rattus norvegicus [12] = species: Rattus norvegicus; test: Activity at Sprague-Dawley rat pyruvate kinase K assessed as initial enzyme reaction velocity at 0.21 mM by spectrophotometric analysis relative to ADP; in short: as §2
[13] = target: Pyruvate kinase PKLR (Rattus norvegicus) (UniProt P12928); test: Inactivation of Sprague-Dawley rat pyruvate kinase L using PEP as substrate at 5 mM at pH 7 after 8 hrs by spectrophotometric analysis in presence of 5 mM ADP
In short: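 Liver isozyme exposed to 5 mM Mg-analogue together with 5 mM ADP for 8 h at 22 °C, pH 7.0, in triethanolamine/MgCl2/KCl medium. Remaining activity was measured in timed aliquots by the LDH-coupled 340 nm assay with 0.373 mM ADP.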

Pyruvate kinase PKLR [14] = target: T1, Pyruvate kinase PKLR (Rattus norvegicus, UniProt P12928); test: Drug metabolism assessed as Sprague-Dawley rat pyruvate kinase L-mediated drug conversion; assay type: ADME; in short: as §3
T1 sequence (P12928 whole entry): as the sequence (P12928 whole entry) above

[15] = target: Pyruvate kinase PKLR (Rattus norvegicus) (UniProt P12928); test: Half life for inactivation of Sprague-Dawley rat pyruvate kinase L using PEP as substrate by spectrophotometric analysis
In short: (§4)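 Liver isozyme incubated at 22 °C with Mg salt of the analogue at 3.0–10.0 mM in triethanolamine buffer with MgCl2, KCl, NADH, fructose diphosphate and lactate dehydrogenase, without ADP or PEP. Aliquots taken over time and assayed at 340 nm with 0.373 mM ADP. Pseudo-first-order inactivation half-times were derived, with t1/2 extrapolated to infinite inhibitor level, and apparent K from the rate-saturation analysis.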

Pyruvate kinase PKLR [16] = target: T1, Pyruvate kinase PKLR; test: Binding affinity to Sprague-Dawley rat pyruvate kinase L assessed as apprent enzyme-inhibitor dissociation constant using PEP as substrate by spectrophotometric analysis; conditions: read-out: Kd(app); in short: as §4
[17] = target: Pyruvate kinase PKLR (Rattus norvegicus) (UniProt P12928); test: Inactivation of Sprague-Dawley rat pyruvate kinase L using PEP as substrate at 10 mM at pH 7 after 8 hrs by spectrophotometric analysis; in short: as §1

| Rf [1] | inhibition [2] | inhibition (Rattus norvegicus [3]) | Activity [4] [%] | Activity [5] [%] | inhibition [6] | SMILES | other results |
| --- | --- | --- | --- | --- | --- | --- | --- |
| 0.6 | inactive | inactive | 7 | 8 | inactive | O=C(CI)NCCCCCNc1ncnc2c1ncn2[C@@H]1O[C@H](COP(=O)(O)OP(=O)(O)O)[C@@H](O)[C@H]1O | – |
| – | – | – | – | 9 | inactive | CC(=O)NCCCCCCCCNc1ncnc2c1ncn2[C@@H]1O[C@H](COP(=O)(O)OP(=O)(O)O)[C@@H](O)[C@H]1O | – |
| 0.71 | – | inactive | 54 | 13 | 80% | O=C(CI)NCCCCCCCCNc1ncnc2c1ncn2[C@@H]1O[C@H](COP(=O)(O)OP(=O)(O)O)[C@@H](O)[C@H]1O | Drug metabolism [7]: metabolite_notdetected; inhibition (Rattus norvegicus [8]): inactive; inhibition [9]: inactive; Drug metabolism (Pyruvate kinase PKM): metabolite_notdetected; inhibition [10]: Active; inhibition [11]: Active; Activity (Rattus norvegicus [12]): 21%; inhibition [13]: inactive; Drug metabolism (Pyruvate kinase PKLR [14]): metabolite_notdetected; T1/2 [15]: 23 min; Kd (Pyruvate kinase PKLR [16]): 36 mM |
| 0.55 | inactive | inactive | – | – | inactive | O=C(CI)NCCCNc1ncnc2c1ncn2[C@@H]1O[C@H](COP(=O)(O)OP(=O)(O)O)[C@@H](O)[C@H]1O | – |
| 0.65 | inactive | inactive | 19 | 9 | inactive | O=C(CI)NCCCCCCNc1ncnc2c1ncn2[C@@H]1O[C@H](COP(=O)(O)OP(=O)(O)O)[C@@H](O)[C@H]1O | – |
| – | – | – | – | – | inactive | O=C(CI)NCCCCCCCCNc1ncnc2c1ncn2[C@@H]1O[C@H](COP(=O)(O)OP(=O)(O)OP(=O)(O)O)[C@@H](O)[C@H]1O | – |
| 0.53 | inactive | inactive | – | – | inactive | O=C(CI)NCCNc1ncnc2c1ncn2[C@@H]1O[C@H](COP(=O)(O)OP(=O)(O)O)[C@@H](O)[C@H]1O | – |
| 0.68 | inactive | inactive | 25 | 12 | inactive | O=C(CI)NCCCCCCCNc1ncnc2c1ncn2[C@@H]1O[C@H](COP(=O)(O)OP(=O)(O)O)[C@@H](O)[C@H]1O | – |
| 0.58 | inactive | inactive | – | – | inactive | O=C(CI)NCCCCNc1ncnc2c1ncn2[C@@H]1O[C@H](COP(=O)(O)OP(=O)(O)O)[C@@H](O)[C@H]1O | – |
| – | – | – | – | – | – | O=C(CI)NCCCCCCCCNc1ncnc2c1ncn2[C@@H]1O[C@H](COP(=O)(O)O)[C@@H](O)[C@H]1O | inhibition [17]: inactive |

From ChEMBL document CHEMBL3272298, “Use of adenine nucleotide derivatives to assess the potential of exo-active-site-directed reagents as species- or isozyme-specific enzyme inactivators. 2. Isozyme-specific inactivation of a mammalian enzyme and its significance in the possible design of fetal isozyme targeted antineoplastic agents” (J Med Chem, 1978)
